According to ChEMBL document CHEMBL1687738, “Effect of Candida glabrata FKS1 and FKS2 mutations on echinocandin sensitivity and kinetics of 1,3-beta-D-glucan synthase: implication for the existing susceptibility breakpoint” (Antimicrob Agents Chemother, 2009):
In brackets after ≈: the same amount, converted by molar mass. Starred links: 1 amine or outer side, 2 acyl side, 3 side chain; linkers in the order of their positions; H or OH if unused. Positions of bridges follow the written chain, without caps; N, C: chain ends. Non-standard residues stand in square brackets, D forms with d. Residues, ends and D or L forms follow the SMILES beside them. *: point of attachment. hTyr(3S-OH,4S-OH,3'-OSO3H) = N[C@H](C(=O)O)[C@H](O)[C@@H](O)c1ccc(O)c(OS(=O)(=O)O)c1; pTerphenylCO(4''-OnC5H11) = CCCCCOc1ccc(-c2ccc(-c3ccc(C(=O)*)cc3)cc2)cc1; Orn(4R-OH,5R-OH) = O=C([C@H](C[C@@H](O)[C@@H](O)N[*:3])N[*:1])[*:2]; hTyr(3S-OH,4S-OH) = N[C@H](C(=O)O)[C@H](O)[C@@H](O)c1ccc(O)cc1; Pro(3S-OH,4S-Me) = C[C@H]1CN[C@H](C(=O)O)[C@H]1O; X1 = CCCCCOc1ccc(-c2cc(-c3ccc(C(=O)*)cc3)no2)cc1; Gln(3R-OH) = NC(=O)C[C@@H](O)[C@H](N)C(=O)O; Hyp = O=C(O)[C@@H]1C[C@@H](O)CN1

Columns and labels:
[1] = target: 1,3-beta-glucan synthase component FKS1 (Candida glabrata, UniProt E2GKZ4, S629P); assay: Inhibition of Candida glabrata isolate 5847 1,3-beta-D-glucan synthase Fks1p S629P mutant/wild type Fks2p; design: species or system Nakaseomyces glabratus
Outline: (§1)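 Cells grown in YPD broth at 35°C with vigorous shaking to early stationary phase. Membrane protein extracted and glucan synthase partially purified by product entrapment. Filtration polymerization assay measured [3H]glucose incorporation into product, started by adding enzyme. Echinocandin serial dilutions spanned 0.01–10,000 ng/ml, with 1% DMSO controls for anidulafungin. IC50 from variable-slope sigmoidal fit.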

[2] = Inhibition of Candida glabrata isolate 3168 wild type 1,3-beta-D-glucan synthase; design: species or system Nakaseomyces glabratus; outline: as §1
Nakaseomyces glabratus [3] = assay: Antifungal activity against Candida glabrata isolate 41400 expressing wild type Fks1p and Fks2p D666G mutant by CLSI method; assay type: functional
Outline: (§2)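 Broth microdilution MIC per CLSI M27-A3 in RPMI 1640 medium without serum. Caspofungin and micafungin stocks in sterile water; anidulafungin stock in 100% DMSO; stocks kept at −86°C.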

[4] = Inhibition of Candida glabrata ATCC 90030 wild type 1,3-beta-D-glucan synthase; design: species or system Nakaseomyces glabratus; outline: as §1
Nakaseomyces glabratus [5] = assay: Antifungal activity against Candida glabrata isolate 3830 expressing wild type Fks1p and Fks2p S663P mutant by CLSI method; assay type: functional; outline: as §2
Nakaseomyces glabratus [6] = assay: Antifungal activity against Candida glabrata ATCC 90030 expressing wild type Fks1p and Fks2p by CLSI method in presence of 50% human serum; assay type: functional
Outline: (§3)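 Broth microdilution MIC per CLSI M27-A3 in RPMI 1640 supplemented with 50% serum. Caspofungin and micafungin stocks in sterile water; anidulafungin stock in 100% DMSO; stocks kept at −86°C.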

1,3-beta-glucan synthase [7] = target: 1,3-beta-glucan synthase (Candida glabrata, UniProt F5BCZ9, F659V); assay: Inhibition of Candida glabrata isolate 234 1,3-beta-D-glucan synthase wild type Fks1p/Fks2p F659V mutant; design: species or system Nakaseomyces glabratus; outline: as §1
1,3-beta-glucan synthase (Candida glabrata, UniProt F5BCZ9, F659V), sequence (F5BCZ9 entry or part of it F659V): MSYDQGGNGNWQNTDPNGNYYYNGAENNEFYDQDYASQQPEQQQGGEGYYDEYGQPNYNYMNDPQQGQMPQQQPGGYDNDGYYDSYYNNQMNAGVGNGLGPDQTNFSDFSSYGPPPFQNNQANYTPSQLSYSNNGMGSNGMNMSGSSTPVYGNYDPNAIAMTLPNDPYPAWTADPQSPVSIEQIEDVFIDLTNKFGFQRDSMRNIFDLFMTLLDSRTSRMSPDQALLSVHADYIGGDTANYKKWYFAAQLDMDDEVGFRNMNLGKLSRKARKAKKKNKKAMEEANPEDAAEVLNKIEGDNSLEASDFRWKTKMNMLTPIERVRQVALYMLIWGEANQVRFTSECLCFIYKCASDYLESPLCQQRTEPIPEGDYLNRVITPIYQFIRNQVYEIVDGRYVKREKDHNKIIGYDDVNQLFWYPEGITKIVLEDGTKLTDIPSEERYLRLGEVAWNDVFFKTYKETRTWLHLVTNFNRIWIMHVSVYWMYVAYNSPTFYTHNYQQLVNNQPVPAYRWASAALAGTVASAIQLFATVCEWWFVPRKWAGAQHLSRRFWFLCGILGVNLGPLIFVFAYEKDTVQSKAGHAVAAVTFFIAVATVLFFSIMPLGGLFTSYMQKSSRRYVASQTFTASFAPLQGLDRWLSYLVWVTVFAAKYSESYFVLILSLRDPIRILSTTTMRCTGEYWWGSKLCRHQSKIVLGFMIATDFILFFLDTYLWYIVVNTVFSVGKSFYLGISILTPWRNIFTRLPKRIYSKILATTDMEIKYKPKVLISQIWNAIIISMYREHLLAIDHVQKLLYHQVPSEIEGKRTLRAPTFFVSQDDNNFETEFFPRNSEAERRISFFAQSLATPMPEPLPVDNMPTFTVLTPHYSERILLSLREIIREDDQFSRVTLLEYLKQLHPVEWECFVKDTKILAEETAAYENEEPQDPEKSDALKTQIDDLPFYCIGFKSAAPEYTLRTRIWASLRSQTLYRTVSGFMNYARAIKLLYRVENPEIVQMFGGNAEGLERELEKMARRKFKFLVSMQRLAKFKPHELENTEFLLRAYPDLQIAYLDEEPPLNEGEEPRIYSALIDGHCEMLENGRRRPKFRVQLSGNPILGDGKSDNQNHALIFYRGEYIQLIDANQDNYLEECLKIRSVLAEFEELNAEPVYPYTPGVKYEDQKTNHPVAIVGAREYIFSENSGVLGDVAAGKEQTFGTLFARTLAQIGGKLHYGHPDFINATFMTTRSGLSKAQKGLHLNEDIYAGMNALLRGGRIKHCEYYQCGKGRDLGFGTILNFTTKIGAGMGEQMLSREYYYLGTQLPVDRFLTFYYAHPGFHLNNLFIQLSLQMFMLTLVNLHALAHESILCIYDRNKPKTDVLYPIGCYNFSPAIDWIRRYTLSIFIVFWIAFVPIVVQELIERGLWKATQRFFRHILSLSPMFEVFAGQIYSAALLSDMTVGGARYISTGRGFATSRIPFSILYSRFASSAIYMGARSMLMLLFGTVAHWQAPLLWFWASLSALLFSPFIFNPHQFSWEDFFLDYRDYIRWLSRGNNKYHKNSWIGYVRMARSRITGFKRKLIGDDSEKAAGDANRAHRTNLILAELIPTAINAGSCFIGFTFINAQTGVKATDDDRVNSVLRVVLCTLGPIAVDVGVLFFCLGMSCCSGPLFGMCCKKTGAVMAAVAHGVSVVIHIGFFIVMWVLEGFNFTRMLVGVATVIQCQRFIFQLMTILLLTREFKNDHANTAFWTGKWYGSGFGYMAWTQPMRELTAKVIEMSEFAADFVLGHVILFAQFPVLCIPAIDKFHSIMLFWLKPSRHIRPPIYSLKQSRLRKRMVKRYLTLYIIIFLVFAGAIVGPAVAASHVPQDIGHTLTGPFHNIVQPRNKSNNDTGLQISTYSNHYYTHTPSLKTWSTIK

Nakaseomyces glabratus [8] = assay: Antifungal activity against Candida glabrata isolate 3168 expressing wild type Fks1p and Fks2p by CLSI method; assay type: functional; outline: as §2
Nakaseomyces glabratus [9] = assay: Antifungal activity against Candida glabrata isolate 41400 expressing wild type Fks1p and Fks2p D666G mutant by CLSI method in presence of 50% human serum; assay type: functional; outline: as §3
1,3-beta-glucan synthase [10] = target: 1,3-beta-glucan synthase (Candida glabrata, UniProt F5BCZ9, S663P); assay: Inhibition of Candida glabrata isolate 3830 1,3-beta-D-glucan synthase wild type Fks1p/Fks2p S663P mutant; design: species or system Nakaseomyces glabratus; outline: as §1
Nakaseomyces glabratus [11] = assay: Antifungal activity against Candida glabrata isolate 234 expressing wild type Fks1p and Fks2p F659V mutant by CLSI method in presence of 50% human serum; assay type: functional; outline: as §3
Nakaseomyces glabratus [12] = assay: Antifungal activity against Candida glabrata isolate 218 expressing wild type Fks1p and Fks2p by CLSI method; assay type: functional; outline: as §2
[13] = Inhibition of Candida glabrata isolate 42971 1,3-beta-D-glucan synthase Fks1p D632Y mutant/Fks2p R1377STOP mutant; design: species or system Nakaseomyces glabratus; outline: as §1
1,3-beta-glucan synthase [14] = target: 1,3-beta-glucan synthase (Candida glabrata, UniProt F5BCZ9, D666G); assay: Inhibition of Candida glabrata isolate 41400 1,3-beta-D-glucan synthase wild type Fks1p/Fks2p D666G mutant; design: species or system Nakaseomyces glabratus; outline: as §1
1,3-beta-glucan synthase (Candida glabrata, UniProt F5BCZ9, D666G), sequence (F5BCZ9 entry or part of it D666G): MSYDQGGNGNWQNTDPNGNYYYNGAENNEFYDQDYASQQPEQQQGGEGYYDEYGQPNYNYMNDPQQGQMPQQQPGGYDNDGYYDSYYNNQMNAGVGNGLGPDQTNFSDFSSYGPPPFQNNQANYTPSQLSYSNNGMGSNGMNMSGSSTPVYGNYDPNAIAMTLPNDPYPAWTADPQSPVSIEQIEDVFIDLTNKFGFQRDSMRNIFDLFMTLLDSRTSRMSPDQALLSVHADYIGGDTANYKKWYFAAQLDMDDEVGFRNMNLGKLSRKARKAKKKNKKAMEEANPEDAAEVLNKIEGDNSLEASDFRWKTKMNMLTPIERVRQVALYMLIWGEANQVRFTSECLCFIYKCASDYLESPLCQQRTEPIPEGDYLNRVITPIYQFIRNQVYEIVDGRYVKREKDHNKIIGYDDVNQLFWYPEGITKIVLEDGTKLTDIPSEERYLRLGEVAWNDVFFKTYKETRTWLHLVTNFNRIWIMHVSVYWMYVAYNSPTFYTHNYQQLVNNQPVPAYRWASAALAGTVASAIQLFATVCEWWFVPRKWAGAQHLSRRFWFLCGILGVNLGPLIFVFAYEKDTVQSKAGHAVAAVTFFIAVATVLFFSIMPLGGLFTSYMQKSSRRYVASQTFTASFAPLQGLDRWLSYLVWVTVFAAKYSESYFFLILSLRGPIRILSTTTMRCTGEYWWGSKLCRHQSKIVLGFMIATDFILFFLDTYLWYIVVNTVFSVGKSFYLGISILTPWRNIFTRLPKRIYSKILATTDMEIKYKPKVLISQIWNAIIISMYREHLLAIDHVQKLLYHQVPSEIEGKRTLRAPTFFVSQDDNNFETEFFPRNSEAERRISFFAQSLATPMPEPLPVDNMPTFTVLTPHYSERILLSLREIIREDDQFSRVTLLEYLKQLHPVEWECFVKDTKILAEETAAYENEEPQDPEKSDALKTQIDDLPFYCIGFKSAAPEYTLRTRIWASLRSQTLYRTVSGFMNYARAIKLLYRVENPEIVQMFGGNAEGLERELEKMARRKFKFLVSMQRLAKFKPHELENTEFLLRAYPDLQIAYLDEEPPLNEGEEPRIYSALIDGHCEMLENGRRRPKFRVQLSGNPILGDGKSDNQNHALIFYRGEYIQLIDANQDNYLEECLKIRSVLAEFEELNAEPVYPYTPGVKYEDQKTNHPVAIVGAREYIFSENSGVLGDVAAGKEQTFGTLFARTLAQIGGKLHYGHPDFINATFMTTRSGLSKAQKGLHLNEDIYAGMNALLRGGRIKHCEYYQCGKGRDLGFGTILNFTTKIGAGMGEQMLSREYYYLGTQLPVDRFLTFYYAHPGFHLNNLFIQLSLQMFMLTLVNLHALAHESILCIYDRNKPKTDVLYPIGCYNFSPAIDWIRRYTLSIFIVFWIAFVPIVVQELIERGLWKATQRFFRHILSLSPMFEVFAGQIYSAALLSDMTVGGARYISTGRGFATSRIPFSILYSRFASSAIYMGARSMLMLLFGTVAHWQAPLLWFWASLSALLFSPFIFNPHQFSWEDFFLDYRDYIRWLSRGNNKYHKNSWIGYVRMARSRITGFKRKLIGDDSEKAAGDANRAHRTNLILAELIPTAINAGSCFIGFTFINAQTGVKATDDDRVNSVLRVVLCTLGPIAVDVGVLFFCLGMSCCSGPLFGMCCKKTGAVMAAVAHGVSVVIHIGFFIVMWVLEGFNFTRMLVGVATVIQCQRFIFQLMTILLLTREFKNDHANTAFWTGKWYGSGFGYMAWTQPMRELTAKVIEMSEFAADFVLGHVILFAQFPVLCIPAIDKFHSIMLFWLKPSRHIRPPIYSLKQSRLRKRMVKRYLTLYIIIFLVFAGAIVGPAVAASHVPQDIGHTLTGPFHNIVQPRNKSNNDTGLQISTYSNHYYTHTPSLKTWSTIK

Nakaseomyces glabratus [15] = assay: Antifungal activity against Candida glabrata isolate 42997 expressing Fks1p F625S mutant and wild type Fks2p by CLSI method in presence of 50% human serum; assay type: functional; outline: as §3

Row | Structure (SMILES) | IC50 [1] [µM] | IC50 [2] [ng/mL] | MIC (Nakaseomyces glabratus [3]) [µg/mL] | IC50 [4] [ng/mL] | MIC (Nakaseomyces glabratus [5]) [µg/mL] | MIC (Nakaseomyces glabratus [6]) [µg/mL] | IC50 (1,3-beta-glucan synthase [7]) [nM] | MIC (Nakaseomyces glabratus [8]) [µg/mL] | MIC (Nakaseomyces glabratus [9]) [µg/mL] | IC50 (1,3-beta-glucan synthase [10]) [µM] | MIC (Nakaseomyces glabratus [11]) [µg/mL] | MIC (Nakaseomyces glabratus [12]) [µg/mL] | IC50 [13] [ng/mL] | IC50 (1,3-beta-glucan synthase [14]) [nM] | MIC (Nakaseomyces glabratus [15]) [µg/mL]
1 | CCCCCOc1ccc(-c2ccc(-c3ccc(C(=O)N[C@H]4C[C@@H](O)[C@@H](O)NC(=O)[C@@H]5[C@@H](O)[C@@H](C)CN5C(=O)[C@H]([C@@H](C)O)NC(=O)[C@H]([C@H](O)[C@@H](O)c5ccc(O)cc5)NC(=O)[C@@H]5C[C@@H](O)CN5C(=O)[C@H]([C@@H](C)O)NC4=O)cc3)cc2)cc1 [ANIDULAFUNGIN] ({pTerphenylCO(4''-OnC5H11)}-[Orn(4R-OH,5R-OH)]T[Hyp][hTyr(3S-OH,4S-OH)]T[Pro(3S-OH,4S-Me)]; lactam 1-C) | 3.38 | 1.58 (≈ 0.00139 µM) | 2 (≈ 1.75 µM) | 1.91 (≈ 0.00168 µM) | 1 (≈ 0.877 µM) | 0.5 | 75.9 | 0.03 (≈ 0.0263 µM) | 8 | 3.51 | 8 | 0.06 (≈ 0.0526 µM) | 2543.5 (≈ 2.23 µM) | 154 | 8
2 | CC[C@H](C)C[C@H](C)CCCCCCCCC(=O)N[C@H]1C[C@@H](O)[C@@H](NCCN)NC(=O)[C@@H]2[C@@H](O)CCN2C(=O)[C@H]([C@H](O)CCN)NC(=O)[C@H]([C@H](O)[C@@H](O)c2ccc(O)cc2)NC(=O)[C@@H]2C[C@@H](O)CN2C(=O)[C@H]([C@@H](C)O)NC1=O [CASPOFUNGIN] | 4.56 | 1.79 (≈ 0.00164 µM) | 4 (≈ 3.66 µM) | 1.92 (≈ 0.00176 µM) | 16 (≈ 14.6 µM) | 0.12 | 105 | 0.06 (≈ 0.0549 µM) | 8 | 4.68 | 8 | 0.12 (≈ 0.11 µM) | 5248.5 (≈ 4.8 µM) | 463 | 8
3 | CCCCCOc1ccc(-c2cc(-c3ccc(C(=O)N[C@H]4C[C@@H](O)[C@@H](O)NC(=O)[C@@H]5[C@@H](O)[C@@H](C)CN5C(=O)[C@H]([C@H](O)CC(N)=O)NC(=O)[C@H]([C@H](O)[C@@H](O)c5ccc(O)c(OS(=O)(=O)O)c5)NC(=O)[C@@H]5C[C@@H](O)CN5C(=O)[C@H]([C@@H](C)O)NC4=O)cc3)no2)cc1 [MICAFUNGIN] (X1-[Orn(4R-OH,5R-OH)]T[Hyp][hTyr(3S-OH,4S-OH,3'-OSO3H)][Gln(3R-OH)][Pro(3S-OH,4S-Me)]; lactam 1-C) | 0.673 | 1.29 (≈ 0.00102 µM) | 0.12 (≈ 0.0945 µM) | 0.71 (≈ 0.000559 µM) | 1 (≈ 0.787 µM) | 0.25 | 89.3 | 0.06 (≈ 0.0472 µM) | 4 | 2.02 | 8 | 0.12 (≈ 0.0945 µM) | 413.4 (≈ 0.325 µM) | 79.2 | 4
